Screening results: PubChem, several laboratories
This is a sample that favours compounds with a hit; in the whole collection about 2.3% have one here.
SR-BI DiI inh: inhibitors of SR-BI mediated HDL lipid uptake, primary screen, ldlA[mSR-BI] cells, fluorescence, single point | ldlA[mSR-BI] CHO cells, DiI-HDL uptake fluorescence, 3 h | inhibition, % at 12.5 µM | 320,000 tested, 0.96% active | AID 488896, 2010;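 active = mean replicate inhibition of at least 70% and a set share of replicates each scoring 70 or more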;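 note: 0% = median of neutral control wells and 100% = median of positive control wells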
Target sequence (Q61009 whole entry, looked up): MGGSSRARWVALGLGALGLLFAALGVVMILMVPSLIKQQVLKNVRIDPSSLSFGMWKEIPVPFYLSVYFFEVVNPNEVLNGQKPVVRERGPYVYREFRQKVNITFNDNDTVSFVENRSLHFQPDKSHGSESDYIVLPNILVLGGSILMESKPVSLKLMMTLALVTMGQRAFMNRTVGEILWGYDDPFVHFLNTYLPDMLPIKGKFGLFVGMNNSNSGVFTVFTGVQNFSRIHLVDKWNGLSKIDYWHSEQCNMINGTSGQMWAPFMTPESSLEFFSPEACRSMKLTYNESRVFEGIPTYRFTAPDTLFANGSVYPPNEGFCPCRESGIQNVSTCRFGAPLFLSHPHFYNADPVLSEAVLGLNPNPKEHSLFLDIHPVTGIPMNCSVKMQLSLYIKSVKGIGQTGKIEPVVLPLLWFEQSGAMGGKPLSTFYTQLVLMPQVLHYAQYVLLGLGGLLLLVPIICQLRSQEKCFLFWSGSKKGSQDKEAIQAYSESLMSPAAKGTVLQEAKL
CAL PDZ FP-1: untagged CAL PDZ binding inhibitors, primary screen, biochemical, fluorescence polarization, HTS. inhibition, % at 24.9 µM. Golgi-associated PDZ and coiled-coil motif-containing protein (Homo sapiens), Q9HD26. AID 602252, 2012. purified CAL PDZ, TMR-peptide fluorescence polarization, 1 h. 300,000 tested, 0.92% active;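 active = mean inhibition of at least 30% with at least half of replicates also reaching 30%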;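 note: 0% = DMSO neutral control and 100% = excess unlabeled competitor peptide PRC23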
ATG4B inhibitor: ATG4B protease inhibitors, primary screen, biochemical, fluorescence, uHTS; Cysteine protease ATG4B (Homo sapiens), Q9Y4P1; ATG4B cleavage of LC3-PLA2, NBD-HPC fluorescence, 1 h; inhibition, % at 8.33 µM; 340,000 tested, 0.51% active; AID 504462, 2011; in the data active = inhibition above about 40%
CAL PDZ FP-2: CAL PDZ peptide-binding inhibitors, primary screen, biochemical, fluorescence polarization, Cer-tagged CAL PDZ, HTS. inhibition, % at 20 µM. 330,000 tested, 0.02% active. purified CAL PDZ, TMR-peptide fluorescence polarization, 1 h. Golgi-associated PDZ and coiled-coil motif-containing protein (Homo sapiens), Q9HD26;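 active = highest replicate inhibition of at least 40%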;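 note: plate controls were DMSO neutral control wells for no effect and unlabeled competitor peptide control wells for full effect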
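Read-out basis: mP drop reported as inhibition | Assay system: Tagged CAL PDZ protein CerCALP, purified | Benchmarks: Unlabelled peptide for full inhibition, DMSO wells as neutral | Schedule: 1 h incubation at room temperature before polarization reading | Buffer or medium: Sodium phosphate/NaCl buffer pH 7.4 with TCEP, IgG, Thesit | Doses: Single point, 20 µM | Measured by: Fluorescence polarization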
SR-BI uptake up: activators of SR-BI mediated DiI-HDL uptake, primary screen, ldlA[mSR-BI] CHO cells, DiI fluorescence | 320,000 tested, 0.096% active | AID 504775, 2011 | 3 h; 100 = double the neutral-control signal | activation, % at 12.5 µM;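 active = mean replicate activation of at least 60% and every replicate at or above 60%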;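 note: 0% = median plate neutral-control signal and 100% = twice that signal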
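Material: SR-BI-overexpressing, LDLR-lacking CHO cells; schedule: compound exposure 3 h, 37 °C; reagent: DiI-labelled HDL at 10 µg/mL final; technique: bottom-read fluorescence, 550/595 nm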
Active calls of the source: *; · = no result shown.

SMILES	SR-BI DiI inh	CAL PDZ FP-1	ATG4B inhibitor	CAL PDZ FP-2	SR-BI uptake up
CCn1cc(C(=O)NCCc2ccccc2)c(=O)c2cc(S(=O)(=O)N3CCCC3)ccc21	72.9*	·	-9.6	0.3	-72.9
CCOc1ccc(NC(=O)CN(C)C(=O)CCCOc2ccc(Br)cc2)cc1OCC	82.8*	-1.6	-10.2	-1.7	-82.8
CC(=O)NCC(=O)N1CCCC(C(=O)c2ccc(Oc3ccccc3)cc2)C1 (stereo not given)	21.2	-4.8	1.4	-0.2	-21.2
O=C(N/N=C/c1sc(N2CCOCC2)nc1-c1ccccc1)c1ccc(O)cc1	59.4	-1.4	-4.1	2.4	-59.4
COc1ccc(OC)c(NC(=O)CSc2nc3[nH]c(=O)[nH]c(=O)c3s2)c1	-16.9	·	0.1	0.1	16.9
c1ccc(-n2cnnc2SCc2cn3ccsc3n2)cc1	-5.0	-0.7	-9.1	-1.1	5.0
N#CCC(=O)Nc1ccc(C(=O)NCCC(c2ccccc2)c2ccccc2)cc1	·	-6.1	-2.6	-2.8	·
N#Cc1sc(NCc2ccccc2)nc1Cl	-1.7	-2.5	4.4	-4.2	1.7
O=C(N/N=C/c1sc(N2CCOCC2)nc1-c1ccccc1)c1cccc(S(=O)(=O)N2CCCC2)c1	97.4*	-3.0	-6.0	-2.4	-97.4
Cc1cc(F)ccc1NC(=O)Cn1c(C)csc1=O	1.5	-0.7	4.5	0.7	-1.5
CC(C)CN1C(=O)c2ccc(NC(=O)Cc3ccccc3)cc2C1=O	7.9	74.3*	-6.1	-0.2	-7.9
Cc1ccc(OCCNC(=O)c2cc(C(=O)NCCOc3ccc(C)cc3)cc([N+](=O)[O-])c2)cc1	71.5*	3.3	0.1	-1.0	-71.5
N#Cc1c(NCc2ccccc2)ccnc1Cl	-4.9	40.5*	-2.0	-1.2	4.9
CN1C(=O)CSc2ccc(NC(=O)N3CCN(c4ccccc4)CC3)cc21	77.5*	-2.3	-11.8	-2.0	-77.6
C=CCn1c(SCC(=O)N(CC)C2CCS(=O)(=O)C2)nnc1-c1ccccc1 (stereo not given)	-73.4	-4.2	1.0	-0.7	73.4*
Cc1ccc(C2C(C(=O)O)c3ccccc3C(=O)N2C)c(C)c1 (stereo not given)	-10.0	-1.1	-2.5	-1.6	10.0
Cc1[nH]c2ccccc2c1C(=O)C(=O)NCCOc1ccccc1	-32.8	45.9*	-6.3	-0.6	32.8
CC[C@]12C(=O)N(C)C[C@H]([C@@H]3C(=O)N(Cc4ccccc4)C(=O)[C@@H]31)N2C(=O)c1ccc(C(F)(F)F)cc1	·	·	2.6	·	·
O=C(Cc1ccc(NC(=O)C2CCN(C(=O)C3CCCC3)CC2)cc1)Nc1ccc(C(=O)N2CCOCC2)cc1	-39.2	-17.8	-6.1	-1.3	39.2
Cn1ccc(C(=O)Nc2cccnc2Cl)n1	-5.7	-4.7	0.5	-2.8	5.7
CCCc1ccc(-c2cc(C(=O)N/N=C/c3ccc([N+](=O)[O-])o3)c3ccccc3n2)cc1	95.0*	-8.2	-9.1	-1.4	-95.0
COc1ccccc1CN1CN(S(=O)(=O)c2ccccc2)c2nc3ccccc3nc21	·	-6.2	-1.7	-2.4	·
C(C#CCN1CCOCC1)#CCN1CCOCC1	-12.3	·	2.0	0.7	12.3
O=C1OC(c2ccccc2)Sc2ccccc21 (stereo not given)	5.0	-4.6	47.5*	0.1	-5.0
O=C(CSc1ccc(Br)cc1)Nc1ccccc1Oc1ccccc1	-0.6	4.8	9.3	-3.1	0.6
Cc1ccc(S(=O)(=O)NCCNS(=O)(=O)c2ccc(C)cc2)cc1	6.0	56.1*	-9.4	·	-6.0
CN=c1scc(-c2ccco2)n1/N=C/c1ccc(O)c(O)c1	73.0*	-1.4	10.3	1.2	-73.0
CC(=O)c1ccc(NC(=O)CN2C(=O)/C(=C/C=C/c3ccccc3)SC2=S)cc1	71.7*	4.1	2.5	-0.4	-71.7
CC(C)n1ncc2c(C(=O)NCC(=O)Nc3ccccc3Br)cc(C3CC3)nc21	20.5	46.5*	-8.7	-0.2	-20.5
C=C(C)C(=O)N1CCN(C(=O)C(=C)C)c2ccccc21	6.4	-0.3	-3.2	0.6	-6.4
